According to ChEMBL document CHEMBL1132613 (J Med Chem, 1999):

Columns and labels:
[1] = target: T1, 5-hydroxytryptamine receptor 1A (Rattus norvegicus, UniProt P19327); experiment: Compound was tested for the displacement of [3H]-8-OH- DPAT from rat brain 5-hydroxytryptamine 1A receptor
T1 sequence (P19327 whole entry): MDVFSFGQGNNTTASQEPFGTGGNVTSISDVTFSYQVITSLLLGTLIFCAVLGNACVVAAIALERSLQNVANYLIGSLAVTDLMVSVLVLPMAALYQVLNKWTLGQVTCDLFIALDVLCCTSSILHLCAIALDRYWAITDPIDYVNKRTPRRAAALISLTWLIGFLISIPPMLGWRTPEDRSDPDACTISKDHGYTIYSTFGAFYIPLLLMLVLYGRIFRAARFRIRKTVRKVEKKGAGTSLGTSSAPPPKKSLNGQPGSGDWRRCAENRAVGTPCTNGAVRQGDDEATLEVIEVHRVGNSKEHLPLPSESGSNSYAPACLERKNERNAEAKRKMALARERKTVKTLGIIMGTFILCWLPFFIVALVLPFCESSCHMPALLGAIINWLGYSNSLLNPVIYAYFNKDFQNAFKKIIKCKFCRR
In short: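 Pooled rat hippocampal membranes were preincubated at 37 °C. Buffer was 50 mM Tris HCl pH 7.4 with 0.5 mM Na2EDTA, 10 mM MgCl2, 0.1% Na ascorbate and pargyline. 200–400 μg protein was incubated with [3H]-8-OH-DPAT for 15 min at 37 °C, then GF/C filtered and scintillation counted. Nonspecific binding was defined with 10 μM 5-HT. Triplicate tubes.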

Rattus norvegicus [2] = experiment: Drug Discrimination in […] trained rats at 0.5 mg/kg dose; format: functional
In short: (§1)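 Male Sprague–Dawley rats (200–220 g) in a two-lever, FR50 food-reinforced task. Rats were trained to discriminate saline from LSD tartrate (0.08 mg/kg), DOI HCl (0.4 mg/kg) or LY293284 (0.025 mg/kg) in 15-min sessions. %SDL is the share of rats making over 80% of presses on the drug lever. %D is the share failing to make 50 presses within 15 min. ED50 by Litchfield–Wilcoxon log-probit.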

Rattus norvegicus [3] = experiment: Drug Discrimination in […] trained rats at 1.0 mg/kg dose; format: functional; in short: as §1
Rattus norvegicus [4] = experiment: Drug Discrimination in […] trained rats at 2.0 mg/kg dose; format: functional; in short: as §1
Rattus norvegicus [5] = experiment: Drug Discrimination in […] trained rats at 4.0 mg/kg dose; format: functional; in short: as §1
Rattus norvegicus [6] = experiment: Drug Discrimination in […] trained rats at 8.0 mg/kg dose; format: functional; in short: as §1
Rattus norvegicus [7] = experiment: Percentage of animals failing to emit 50 lever presses within 15 min in rats at 2.0 mg/kg dose; format: functional
In short: (§2)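 Two-lever drug discrimination in male Sprague–Dawley rats (200–220 g at start), trained against saline on LSD tartrate (0.08 mg/kg), DOI HCl (0.4 mg/kg) or LY293284 (0.025 mg/kg). FR50 food-pellet reinforcement, levers counterbalanced, 15-min sessions at 22–24 °C. %D is the share of tested rats not completing 50 lever presses within 15 min.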

Rattus norvegicus [8] = experiment: Percentage of animals failing to emit 50 lever presses within 15 min in rats at 4.0 mg/kg dose; format: functional; in short: as §2
Rattus norvegicus [9] = experiment: Percentage of animals failing to emit 50 lever presses within 15 min in rats at 8.0 mg/kg dose; format: functional; in short: as §2
Rattus norvegicus [10] = experiment: Percentage of animals failing to emit 50 lever presses within 15 min in rats at 1.0 mg/kg dose; format: functional; in short: as §2
Rattus norvegicus [11] = experiment: Percentage of animals emitting >80% of lever presses in rats at 1.0 mg/kg dose; format: functional; in short: as §1
Rattus norvegicus [12] = experiment: Percentage of animals emitting >80% of lever presses in rats at 2.0 mg/kg dose; format: functional; in short: as §1
Rattus norvegicus [13] = experiment: Percentage of animals emitting >80% of lever presses in rats at 4.0 mg/kg dose; format: functional; in short: as §1
Rattus norvegicus [14] = experiment: Percentage of animals emitting >80% of lever presses in rats at 8.0 mg/kg dose; format: functional; in short: as §1
[15] = target: 5-hydroxytryptamine receptor 2A (Homo sapiens, UniProt P28223)
Rattus norvegicus [16] = experiment: Percentage of animals failing to emit 50 lever presses within 15 min in rats at a compound dose of 0.02 mg/kg; format: functional; in short: as §2
Rattus norvegicus [17] = experiment: Percentage of animals failing to emit 50 lever presses within 15 min in rats at a compound dose of 0.027 mg/kg; format: functional; in short: as §2
Rattus norvegicus [18] = experiment: Percentage of animals failing to emit 50 lever presses within 15 min in rats at a compound dose of 0.005 mg/kg; format: functional; in short: as §2
Rattus norvegicus [19] = experiment: Percentage of animals failing to emit 50 lever presses within 15 min in rats at a compound dose of 0.01 mg/kg; format: functional; in short: as §2
Rattus norvegicus [20] = experiment: Percentage of animals emitting >80% of lever presses in rats at a compound dose of 0.030 uM/Kg; format: functional; in short: as §1
Rattus norvegicus [21] = experiment: Percentage of animals emitting >80% of lever presses in rats at a compound dose of 0.060 uM/Kg; format: functional; in short: as §1
Rattus norvegicus [22] = experiment: Percentage of animals emitting >80% of lever presses in rats at a compound dose of 0.080 uM/Kg; format: functional; in short: as §1
Rattus norvegicus [23] = experiment: Percentage of animals emitting >80% of lever presses in rats at a compound dose of 0.015 uM/Kg; format: functional; in short: as §1

Chain of 5-hydroxytryptamine receptor 2A (P28223 whole entry): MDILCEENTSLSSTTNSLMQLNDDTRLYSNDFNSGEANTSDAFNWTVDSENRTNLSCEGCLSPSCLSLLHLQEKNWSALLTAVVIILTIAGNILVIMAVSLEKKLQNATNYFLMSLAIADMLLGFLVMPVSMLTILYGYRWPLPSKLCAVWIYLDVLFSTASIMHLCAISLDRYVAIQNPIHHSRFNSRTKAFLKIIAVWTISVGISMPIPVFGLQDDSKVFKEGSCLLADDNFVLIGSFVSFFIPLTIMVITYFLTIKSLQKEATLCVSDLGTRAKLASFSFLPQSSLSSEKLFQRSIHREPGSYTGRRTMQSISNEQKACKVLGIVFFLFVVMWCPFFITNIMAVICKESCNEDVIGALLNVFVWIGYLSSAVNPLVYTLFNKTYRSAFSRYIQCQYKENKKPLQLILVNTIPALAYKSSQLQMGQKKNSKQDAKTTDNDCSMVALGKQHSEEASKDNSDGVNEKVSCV

Q: For `CN(C)CCc1c[nH]c2ccccc12`, which Ki [1] is on record?
A: 259 nM

Q: And the D (Rattus norvegicus [2])?
A: 0%

Q: What about the SDL (Rattus norvegicus [2]) of the same compound?
A: 0%

Q: What about the D (Rattus norvegicus [3]) of the same compound?
A: 11%

Q: And the SDL (Rattus norvegicus [3])?
A: 20%

Q: And the D (Rattus norvegicus [4])?
A: 20%

Q: And the SDL (Rattus norvegicus [4])?
A: 37.5%

Q: What about the D (Rattus norvegicus [5]) of the same compound?
A: 20%

Q: What about the SDL (Rattus norvegicus [5]) of the same compound?
A: 62.5%

Q: What about the D (Rattus norvegicus [6]) of the same compound?
A: 80%

Q: What about the SDL (Rattus norvegicus [6]) of the same compound?
A: 100%

Q: And the D (Rattus norvegicus [7])?
A: 18%

Q: And the D (Rattus norvegicus [8])?
A: 23%

Q: And the D (Rattus norvegicus [9])?
A: 37%

Q: What about the D (Rattus norvegicus [10]) of the same compound?
A: 0%

Q: And the SDL (Rattus norvegicus [11])?
A: 37%

Q: And the SDL (Rattus norvegicus [12])?
A: 22%

Q: What about the SDL (Rattus norvegicus [13]) of the same compound?
A: 40%

Q: And the SDL (Rattus norvegicus [14])?
A: 83%

Q: What about the Ki [15] of the same compound?
A: 65 nM

Q: Which D (Rattus norvegicus [16]) does the source give for `CCCN(CCC)C1Cc2c[nH]c3ccc(C(C)=O)c(c23)C1` (stereo not drawn) [LY-293284] here?
A: 0%

Q: What about the D (Rattus norvegicus [17]) of the same compound?
A: 27%

Q: What about the D (Rattus norvegicus [18]) of the same compound?
A: 8%

Q: What about the D (Rattus norvegicus [19]) of the same compound?
A: 0%

Q: And the SDL (Rattus norvegicus [20])?
A: 45%

Q: And the SDL (Rattus norvegicus [21])?
A: 83%

Q: And the SDL (Rattus norvegicus [22])?
A: 100%

Q: What about the SDL (Rattus norvegicus [23]) of the same compound?
A: 9%
